# Tested on: FLAG-tagged, full-length WT BCL-2
# Test: Streptavidin pull-down from HEK 293T lysate, FLAG-BCL-2 WT, anti-FLAG western
# Type: binding, human
# Conditions: biotinylated BAD SAHB 4.2 1 μM, 300 μg lysate, overnight 4 °C
# Method in brief: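 HEK 293T cells (DMEM, 10% FBS, penicillin/streptomycin, 2 mM glutamine; mycoplasma-free) were transfected at 70% confluence with 3 μg of plasmid encoding N-FLAG full-length BCL-2 (aa 1–239) and lysed after 24 h in CHAPS buffer. Lysate (300 μg) took 1 μM biotinylated test peptide ± competitor (0.1, 1.0, 10 μM), overnight, 4 °C. Streptavidin agarose capture followed (2 h, room temperature), then PBS and 1% NP-40 washes, LDS elution and anti-FLAG western; three independent repeats.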
structure (smiles),measurement,setting,value
CC1(C)CCC(CN2CCN(c3ccc(C(=O)NS(=O)(=O)c4ccc(NCC5CCOCC5)c([N+](=O)[O-])c4)c(Oc4cnc5[nH]ccc5c4)c3)CC2)=C(c2ccc(Cl)cc2)C1 [venetoclax],displacement of biotin-BAD SAHB 4.2 from FLAG-BCL-2 WT,venetoclax 1 μM,near complete dissociation
same,displacement of biotin-BAD SAHB 4.2 from FLAG-BCL-2 WT,venetoclax 10 μM,complete dissociation

# Reference: article PMC12480952 (Nature Communications, 2025)
